Experiments:
Plasmodium falciparum = assay: Antiplasmodial activity against chloroquine-sensitive Plasmodium falciparum NF54 infected in erythrocytes assessed as reduction in parasite growth incubated for 48 hrs by lactate dehydrogenase assay; type: functional, organism-based; details: NF54, Erythrocyte
Outline: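 P. falciparum NF54 cultured in supplemented RPMI-1640 at 37 °C under 5% CO₂/3% O₂/92% N₂. Rings synchronised with 5% D-sorbitol and set to 2% parasitaemia, 2% haematocrit. Serial dilutions added after a 24 h incubation, then a further 48 h incubation. Quinine as positive control. pLDH read-out with tetrazolium-phenazine ethosulphate, 40 min at 37 °C, A620. IC50 from log sigmoid dose-response curves, triplicate.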

[1] = Selectivity index, ratio of IC50 for human HEK293 cells to IC50 for Plasmodium falciparum NF54; type: toxicity; details: read-out: Ratio IC50
HEK293 = assay: Cytotoxicity against human HEK293 cells incubated for 48 hrs by MTT assay; type: cell-based; details: HEK293, 48 h
Outline: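 HEK-293 monolayers grown in DMEM with 10% FBS and penicillin/streptomycin at 37 °C, 5% CO₂. Cells at 10 000/well exposed 48 h to serial dilutions with final DMSO under 1%. Camptothecin as positive control. MTT (5 mg/ml in PBS pH 7.3) added for 2 h, formazan dissolved in DMSO, read at A540 with 690 nm reference. IC50 from % viability, triplicate.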

[2] = Binding affinity to recombinant Plasmodium falciparum HSP70-z expressed in Escherichia coli assessed as dissociation rate constant by SPR analysis
Outline: (§1)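 MP-SPR at 25 °C in PBS-Tween 20 with 20 mM EDTA, pH 7.4. Analyte at 0, 1.25, 2.5, 5 and 10 nM, injected three times. Association 3 min, dissociation 10 min. Double-referenced, global 1:1 Langmuir fit.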

[3] = Binding affinity to recombinant Plasmodium falciparum HSP70-1 expressed in Escherichia coli assessed as steady state affinity by SPR analysis; outline: as §1
[4] = Binding affinity to recombinant Plasmodium falciparum HSP70-z expressed in Escherichia coli assessed as steady state affinity by SPR analysis; outline: as §1
[5] = Binding affinity to recombinant Plasmodium falciparum HSP70-1 expressed in Escherichia coli assessed as dissociation rate constant by SPR analysis; outline: as §1

COc1ccc(C(=O)/C=C/c2ccc(OC)c(OC)c2)c(O)c1
IC50 (Plasmodium falciparum): 3180 nM

COc1ccc(/C=C/C(=O)c2ccc(O)cc2)c(O)c1
IC50 (Plasmodium falciparum): 590 nM

COc1ccc(-c2cc(-c3ccc(OC)c(OC)c3)nc(N3CCN(c4ccnc5cc(Cl)ccc45)CC3)n2)cc1
IC50 (Plasmodium falciparum): 17800 nM

C=C[C@H]1CN2CC[C@H]1C[C@H]2[C@H](O)c1ccnc2ccc(OC)cc12 [QUININE]
IC50 (Plasmodium falciparum): 108 nM
selectivity ratio [1]: 1240
IC50 (HEK293): 134000 nM

COc1ccc(-c2cc(-c3ccc(OC)c(OC)c3)nc(NCCCCNc3ccnc4cc(Cl)ccc34)n2)cc1
IC50 (Plasmodium falciparum): 2610 nM

COc1ccc(-c2cc(-c3ccc(OC)c(OC)c3)nc(N3CCN(c4ccnc5cc(Cl)ccc45)CC3)n2)cc1OC
Dissociation rate constant (koff) [2]: 7.48 10^-2/s
Kd [3]: 26.1 nM
Kd [4]: 2050 nM
IC50 (Plasmodium falciparum): 6170 nM
Dissociation rate constant (koff) [5]: 7 10^-2/s

Oc1ccc(-c2cc(-c3ccc(O)c(O)c3)nc(NCCCCNc3ccnc4cc(Cl)ccc34)n2)cc1
Dissociation rate constant (koff) [2]: 9.06 10^-2/s
Kd [3]: 281 nM
Kd [4]: 4750 nM
IC50 (Plasmodium falciparum): 1620 nM
Dissociation rate constant (koff) [5]: 7.84 10^-2/s

Oc1ccc(-c2cc(-c3ccc(O)c(O)c3)nc(N3CCN(c4ccnc5cc(Cl)ccc45)CC3)n2)cc1
IC50 (Plasmodium falciparum): 2660 nM

COc1ccc(-c2cc(-c3ccc(C)cc3)nc(NCCNc3ccnc4cc(Cl)ccc34)n2)cc1
IC50 (Plasmodium falciparum): 4300 nM

CC[C@@]1(O)C(=O)OCc2c1cc1n(c2=O)Cc2cc3ccccc3nc2-1 [CAMPTOTHECIN]
selectivity ratio [1]: 0.01

CCN(CC)CCCC(C)Nc1ccnc2cc(Cl)ccc12 (centres undefined) [CHLOROQUINE]
IC50 (HEK293): 101000 nM

Cc1ccc(-c2cc(-c3ccc(Cl)cc3)nc(N3CCN(c4ccnc5cc(Cl)ccc45)CC3)n2)cc1
IC50 (Plasmodium falciparum): 13100 nM

COc1ccc(-c2cc(-c3ccc(C)cc3)nc(NCCCNc3ccnc4cc(Cl)ccc34)n2)cc1
IC50 (Plasmodium falciparum): 2710 nM

Clc1ccc2c(N3CCN(c4nc(-c5ccccc5)cc(-c5ccccc5)n4)CC3)ccnc2c1
IC50 (Plasmodium falciparum): 7500 nM

COc1ccc(-c2cc(-c3ccc(OC)cc3)nc(N3CCN(c4ccnc5cc(Cl)ccc45)CC3)n2)cc1
Dissociation rate constant (koff) [2]: 8.24 10^-2/s
Kd [3]: 2.19 nM
Kd [4]: 13700 nM
IC50 (Plasmodium falciparum): 7690 nM
Dissociation rate constant (koff) [5]: 1.32 10^-2/s

Cc1ccc(-c2cc(-c3ccc(Cl)cc3)nc(NCCCCNc3ccnc4cc(Cl)ccc34)n2)cc1
IC50 (Plasmodium falciparum): 9490 nM

COc1ccc(-c2cc(-c3ccc(C)cc3)nc(N3CCN(c4ccnc5cc(Cl)ccc45)CC3)n2)cc1
IC50 (Plasmodium falciparum): 2630 nM

COc1ccc(-c2cc(-c3ccc(OC)cc3)nc(NCCCCNc3ccnc4cc(Cl)ccc34)n2)cc1
IC50 (Plasmodium falciparum): 83000 nM

Oc1ccc(-c2cc(-c3ccc(O)cc3)nc(NCCCCNc3ccnc4cc(Cl)ccc34)n2)cc1
Dissociation rate constant (koff) [2]: 1.2 10^-1/s
Kd [3]: 11.4 nM
Kd [4]: 4.43 nM
IC50 (Plasmodium falciparum): 320 nM
selectivity ratio [1]: 9.79
Dissociation rate constant (koff) [5]: 8.81 10^-2/s
IC50 (HEK293): 3160 nM
